From article PMC8123931 (Nature chemical biology, 2020)
Like-named read-outs stand apart in the source and are kept apart here. Each block holds one compound with its values, some of them ahead of it.

Legend:
MaMTH stable bait cells = assay: Reporter cell viability; type: cell-based
Procedure, shortened: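 MaMTH stable bait cells seeded at 10,000 cells/well in 96-well plates. Next day treated across a dose range of test compound, with 0.5 μg/mL tetracycline to induce bait expression. Viability measured by CellTiter-Glo luminescence after 72 h of drug exposure.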

[1] = system: PC9 EGFR ex19del/T790M/C797S cells; assay: Western analysis of EGFR activation and downstream signalling; type: cell-based; conditions: for EGFR activation and signalling through ERK and AKT: 20 µM; for EGFR activation and signalling through ERK and AKT / EGFR phosphorylation/activation / phosphorylation of downstream signalling partners: 2 hours treatment; for potency towards mutant EGFR relative to EMI1: 10 µM dose; for EGFR phosphorylation/activation: compared with PC9 ex19del cells; for phosphorylation of downstream signalling partners: triple mutant cells
[2] = system: PC9 EGFR ex19del/T790M/C797S cells; assay: Microtubule imaging; type: cell-based
ALK = ALK (Homo sapiens, UniProt Q9UM73); conditions: dose response
ALK, sequence (Q9UM73 19-1620): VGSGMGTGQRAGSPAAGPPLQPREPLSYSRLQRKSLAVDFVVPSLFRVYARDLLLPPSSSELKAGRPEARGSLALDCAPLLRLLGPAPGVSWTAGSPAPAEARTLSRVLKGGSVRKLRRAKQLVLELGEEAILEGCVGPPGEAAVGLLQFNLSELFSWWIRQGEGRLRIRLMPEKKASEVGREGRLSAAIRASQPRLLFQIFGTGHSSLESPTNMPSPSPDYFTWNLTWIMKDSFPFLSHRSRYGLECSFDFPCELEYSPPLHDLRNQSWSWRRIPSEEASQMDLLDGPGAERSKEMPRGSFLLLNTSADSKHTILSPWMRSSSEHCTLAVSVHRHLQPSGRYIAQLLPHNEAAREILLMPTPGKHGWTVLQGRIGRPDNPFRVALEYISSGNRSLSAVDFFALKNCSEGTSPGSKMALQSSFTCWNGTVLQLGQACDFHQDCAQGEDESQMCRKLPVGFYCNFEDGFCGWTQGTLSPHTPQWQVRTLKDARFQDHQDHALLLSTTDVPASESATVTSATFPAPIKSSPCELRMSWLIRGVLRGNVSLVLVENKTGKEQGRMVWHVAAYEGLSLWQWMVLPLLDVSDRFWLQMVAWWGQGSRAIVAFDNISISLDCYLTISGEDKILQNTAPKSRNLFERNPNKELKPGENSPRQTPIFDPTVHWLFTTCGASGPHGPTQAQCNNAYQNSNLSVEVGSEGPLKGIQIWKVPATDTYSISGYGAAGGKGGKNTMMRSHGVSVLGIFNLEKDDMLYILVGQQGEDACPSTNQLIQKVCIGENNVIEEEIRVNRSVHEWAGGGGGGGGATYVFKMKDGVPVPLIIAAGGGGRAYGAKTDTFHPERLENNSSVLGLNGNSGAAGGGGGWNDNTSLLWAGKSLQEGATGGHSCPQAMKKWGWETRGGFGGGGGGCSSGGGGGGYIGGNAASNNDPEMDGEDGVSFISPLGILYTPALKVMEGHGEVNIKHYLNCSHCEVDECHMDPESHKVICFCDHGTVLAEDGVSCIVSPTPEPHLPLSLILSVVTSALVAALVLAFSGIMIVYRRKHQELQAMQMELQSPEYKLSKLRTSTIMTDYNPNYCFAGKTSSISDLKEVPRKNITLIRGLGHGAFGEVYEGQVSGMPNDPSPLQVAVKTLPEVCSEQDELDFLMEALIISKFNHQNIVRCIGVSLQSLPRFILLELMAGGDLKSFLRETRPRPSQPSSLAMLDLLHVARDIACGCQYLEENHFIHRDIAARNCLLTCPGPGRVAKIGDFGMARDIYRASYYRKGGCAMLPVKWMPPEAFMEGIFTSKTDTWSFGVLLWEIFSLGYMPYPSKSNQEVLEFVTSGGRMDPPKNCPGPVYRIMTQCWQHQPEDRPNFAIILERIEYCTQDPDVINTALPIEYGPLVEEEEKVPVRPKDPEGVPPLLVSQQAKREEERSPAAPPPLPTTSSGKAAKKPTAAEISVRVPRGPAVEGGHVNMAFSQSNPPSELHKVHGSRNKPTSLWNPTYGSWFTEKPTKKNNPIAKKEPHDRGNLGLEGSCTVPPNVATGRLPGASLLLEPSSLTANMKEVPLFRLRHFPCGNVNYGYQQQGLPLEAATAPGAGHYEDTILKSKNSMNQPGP

[3] = system: RTK bait (MET, FGFR4, AXL, ALK, EGFR); conditions: for bait expression: EGFR WT and mutant baits
EGFR L858R/T790M/C797S [4] = biological target: T1, EGFR L858R/T790M/C797S (Homo sapiens, UniProt P00533, C797S/L858R/T790M); assay: MaMTH-DS assay and screen, EGFR L858R/T790M/C797S bait with Shc1 prey; type: cell-based
AXL = biological target: T2, AXL (Homo sapiens, UniProt P30530); assay: MaMTH-DS assay, AXL bait with Shc1 prey; type: cell-based; conditions: dose response
T2 sequence (P30530 26-894): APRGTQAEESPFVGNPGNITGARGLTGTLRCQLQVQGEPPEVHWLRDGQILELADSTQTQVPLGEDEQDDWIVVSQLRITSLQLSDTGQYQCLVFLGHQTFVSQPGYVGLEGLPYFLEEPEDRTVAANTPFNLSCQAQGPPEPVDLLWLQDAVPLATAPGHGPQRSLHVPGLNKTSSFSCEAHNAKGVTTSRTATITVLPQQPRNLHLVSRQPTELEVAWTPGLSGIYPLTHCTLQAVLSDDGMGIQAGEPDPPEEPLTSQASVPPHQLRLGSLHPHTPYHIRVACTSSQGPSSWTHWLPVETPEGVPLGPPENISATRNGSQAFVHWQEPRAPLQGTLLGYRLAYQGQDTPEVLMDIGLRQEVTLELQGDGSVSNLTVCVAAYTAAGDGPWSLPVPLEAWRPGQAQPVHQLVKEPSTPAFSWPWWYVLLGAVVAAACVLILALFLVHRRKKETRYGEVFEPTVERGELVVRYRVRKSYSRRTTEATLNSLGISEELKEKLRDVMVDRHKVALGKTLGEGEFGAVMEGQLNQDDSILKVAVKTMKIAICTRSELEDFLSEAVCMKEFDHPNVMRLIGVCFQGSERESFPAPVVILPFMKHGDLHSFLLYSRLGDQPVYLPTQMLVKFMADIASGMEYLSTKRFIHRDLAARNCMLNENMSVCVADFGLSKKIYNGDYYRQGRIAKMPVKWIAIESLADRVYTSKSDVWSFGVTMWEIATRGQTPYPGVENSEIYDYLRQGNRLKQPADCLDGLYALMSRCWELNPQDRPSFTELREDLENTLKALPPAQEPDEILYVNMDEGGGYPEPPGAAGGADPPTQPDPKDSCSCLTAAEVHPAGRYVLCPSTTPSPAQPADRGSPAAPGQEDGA

wild-type EGFR = wild-type EGFR (Homo sapiens, UniProt P00533); assay: In vitro kinase assay, recombinant kinase domain; type: biochemical; conditions: 100 µM ATP
EGFR L858R/T790M/C797S [5] = biological target: T1, EGFR L858R/T790M/C797S; assay: In vitro kinase assay, recombinant kinase domain; type: biochemical; conditions: 100 µM ATP
EGFR ex19del/T790M/C797S = EGFR ex19del/T790M/C797S (Homo sapiens, UniProt P00533, C797S/DEL746-750/T790M); assay: In vitro kinase assay, recombinant kinase domain; type: biochemical; conditions: 100 µM ATP
EGFR L858R = EGFR L858R (Homo sapiens, UniProt P00533, L858R); assay: In vitro kinase assay, recombinant EGFR single mutant; type: biochemical; conditions: compared with triple mutants
EGFR ex19del = assay: as above; type: biochemical; conditions: compared with triple mutants
EGFR ex19del/T790M = EGFR ex19del/T790M (Homo sapiens, UniProt P00533, DEL746-750/T790M); assay: In vitro kinase assay, recombinant EGFR double mutant; type: biochemical
EGFR L858R/T790M = EGFR L858R/T790M (Homo sapiens, UniProt P00533, L858R/T790M); assay: as above; type: biochemical
[6] = system: PC9 EGFR ex19del/T790M/C797S cells; assay: Caspase 3 and 7 assay; type: cell-based; conditions: 72 hours of drug treatment
A549 EGFR WT cells = assay: Caspase 3 and 7 assay; type: cell-based; conditions: 72 hours of drug treatment
Procedure, shortened: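 A549 cells were plated in 384-well plates at 5,000 cells per well and exposed to test compound for 72 h. Caspase 3 and 7 activity was then read by luminescence using the Caspase-Glo 3/7 reagent.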

[7] = system: PC9 EGFR ex19del/T790M/C797S organoids; assay: Organoid viability assay; type: cell-based
[8] = system: HEK293 EGFR L858R/T790M/C797S cells; assay: EGFR localization and endosomal trafficking; type: cell-based
HEK293 EGFR WT cells = assay: EGFR localization and endosomal trafficking; type: cell-based; conditions: 1 µM compound, 30 minutes EGF
[9] = system: HEK293 EGFR L858R/T790M/C797S cells; assay: Cell surface biotinylation assay; type: cell-based; conditions: 5 µM compound, 2 hours

Structure (SMILES): C=CC(=O)Nc1cccc(C)c1Nc1ncc2cc(-c3c(Cl)c(OC)cc(OC)c3Cl)ccc2n1 [BLU9931]
reporter cell viability (MaMTH stable bait cells; FGFR4 bait cells): no effect on reporter cell viability

Structure (SMILES): COc1cc2c(c(OC)c1OC)-c1ccc(OC)c(=O)cc1[C@@H](NC(C)=O)CC2 [Colchicine]
EGFR activation and signalling through ERK and AKT [1]: not evident

Structure (SMILES): CC(=O)O[C@@]12CO[C@@H]1C[C@H](O)[C@@]1(C)C(=O)[C@H](O)C3=C(C)[C@@H](OC(=O)[C@H](O)[C@@H](NC(=O)OC(C)(C)C)c4ccccc4)C[C@@](O)([C@@H](OC(=O)c4ccccc4)[C@H]21)C3(C)C [Docetaxel]
EGFR activation and signalling through ERK and AKT [1]: not evident

Structure (SMILES): CCN(CC)c1ccc2cc(-c3nc4cc(C)ccc4o3)c(=O)oc2c1 [EMI48]
potency towards mutant EGFR relative to EMI1 [1]: greater potency towards mutant EGFR than EMI1
interphase microtubules and spindle formation [2]: did not affect interphase microtubules, nor have an effect on spindle formation

Structure (SMILES): CCN(CC)c1cc2oc(=O)c(-c3nc4ccccc4o3)cc2cc1C [EMI56]
potency towards mutant EGFR relative to EMI1 [1]: greater potency towards mutant EGFR than EMI1
interphase microtubules and spindle formation [2]: did not affect interphase microtubules, nor have an effect on spindle formation

Structure (SMILES): COC(=O)Nc1nc2ccc(C(=O)c3cccs3)cc2[nH]1 [Nocodazole]
EGFR activation and signalling through ERK and AKT [1]: not evident

Structure (SMILES): COc1cc(OC)c(/C=C/S(=O)(=O)Cc2ccc(OC)c(NCC(=O)O)c2)c(OC)c1 [Rigosertib]
EGFR activation and signalling through ERK and AKT [1]: not evident

Structure (SMILES): COc1cc(N2CCC(N3CCN(C)CC3)CC2)ccc1Nc1ncc(Cl)c(Nc2ccccc2P(C)(C)=O)n1 [brigatinib]
reporter cell viability (MaMTH stable bait cells; ALK bait cells): cell viability was unaffected
ALK activity (interaction with Shc1) (ALK): strongly reduced, in a dose-dependent manner
bait expression level ([3]; ALK bait): not altered by compound

Structure (SMILES): CC1(COc2ccc3c(c2)ncn3-c2ccc3cccc(N4CCC(N)CC4)c3n2)COC1 [crenolanib]
interaction of Shc1 with EGFR L858R/T790M/C797S (in words) (EGFR L858R/T790M/C797S [4]): none were found to target the EGFR C797S triple mutant

Structure (SMILES): C[C@@H](Oc1cc(-c2cnn(C3CCNCC3)c2)cnc1N)c1c(Cl)ccc(F)c1Cl [crizotinib]
reporter cell viability (MaMTH stable bait cells; MET bait cells): not due to a loss in cell viability

Structure (SMILES): C#Cc1cccc(Nc2ncnc3cc(OCCOC)c(OCCOC)cc23)c1 [erlotinib]
AXL activity (interaction with Shc1) (AXL): not erlotinib control
reporter cell viability (MaMTH stable bait cells; EGFR WT and mutant bait cells): not due to a reduction in reporter cell viability
bait expression [3]: no effect of TKIs on bait expression

Structure (SMILES): COc1cc2c(Oc3ccc(NC(=O)C4(C(=O)Nc5ccc(F)cc5)CC4)cc3F)ccnc2cc1OCCCN1CCOCC1 [foretinib]
AXL activity (interaction with Shc1) (AXL): strongly reduced, in a dose-dependent manner
reporter cell viability (MaMTH stable bait cells; AXL bait cells): cell viability was unaffected
bait expression level ([3]; AXL bait): not altered by compound

IC50 values, inhibition of kinase domain (in words) (EGFR L858R/T790M/C797S [5]): low nanomolar range
IC50 values, inhibition of kinase domain (in words) (EGFR ex19del/T790M/C797S): low nanomolar range
activity against single mutant (EGFR L858R): less effective
activity against single mutant (EGFR ex19del): less effective
activity against double mutant (EGFR ex19del/T790M): moderate to strong activity
activity against double mutant (EGFR L858R/T790M): moderate to strong activity
Structure (SMILES): CCc1nc(C(N)=O)c(Nc2ccc(N3CCC(N4CCN(C)CC4)CC3)c(OC)c2)nc1NC1CCOCC1 [gilteritinib]
interaction of Shc1 with EGFR L858R/T790M/C797S (in words) (EGFR L858R/T790M/C797S [4]): potent and highly specific inhibitor of the EGFR triple mutant
activity towards triple mutants compared with WT EGFR (wild-type EGFR): significantly more potent activity towards the mutants than WT EGFR
caspase 3/7 activity [6]: induced caspase 3 and 7 activity
caspase 3/7 activity (A549 EGFR WT cells): not in A549 epithelial cells carrying EGFR WT
EGFR phosphorylation/activation [1]: reduced EGFR phosphorylation/activation in PC9 ex19del/T790M/C797S triple mutant cells more strongly
phosphorylation of downstream signalling partners [1]: more potently reducing pAKT levels
organoid viability / growth [7]: potently affected the growth of PC9 triple mutant organoids

interaction of Shc1 with EGFR L858R/T790M/C797S (in words) (EGFR L858R/T790M/C797S [4]): robust, dose-dependent inhibition
activity against single mutant (EGFR L858R): less effective
activity against single mutant (EGFR ex19del): less effective
activity against double mutant (EGFR ex19del/T790M): moderate to strong activity
activity against double mutant (EGFR L858R/T790M): moderate to strong activity
Structure (SMILES): CO[C@@H]1[C@H](N(C)C(=O)c2ccccc2)C[C@H]2O[C@]1(C)n1c3ccccc3c3c4c(c5c6ccccc6n2c5c31)C(=O)NC4 [midostaurin]
activity towards triple mutants compared with WT EGFR (wild-type EGFR): significantly more potent activity towards the mutants than WT EGFR
caspase 3/7 activity [6]: induced caspase 3 and 7 activity
caspase 3/7 activity (A549 EGFR WT cells): not in A549 epithelial cells carrying EGFR WT
EGFR phosphorylation/activation [1]: reduced EGFR phosphorylation/activation in PC9 ex19del/T790M/C797S triple mutant cells more strongly
phosphorylation of downstream signalling partners [1]: more potently reducing pAKT and pERK levels
organoid viability / growth [7]: potently affected the growth of PC9 triple mutant organoids
EGF accumulation in EEA1-positive early endosomes ([8]; 1 µM compound, 30 minutes EGF): significantly reduced EGF accumulation in EEA1-positive early endosomes
overall amount of EGFR pY1068 localized to EEA1-positive endosomes ([8]; 1 µM compound, 30 minutes EGF): significantly reduced the overall amount of EGFR pY1068 localized to EEA1-positive endosomes
average amount of activated EGFR per endosome ([8]; 30 min EGF): reduced the amount of activated EGFR per endosome
number of early endosomes carrying activated EGFR ([8]; 30 min EGF): had no effect on total endosome number
EGF accumulation in EEA1-positive early endosomes (HEK293 EGFR WT cells): A similar effect was observed for EGFR WT cells but to a lesser degree
overall amount of EGFR pY1068 localized to EEA1-positive endosomes (HEK293 EGFR WT cells): not in EGFR WT
surface levels of EGFR [9]: not observed

Structure (SMILES): C=CC(=O)Nc1cc(Nc2nccc(-c3cn(C)c4ccccc34)n2)c(OC)cc1N(C)CCN(C)C [osimertinib]
reporter cell viability (MaMTH stable bait cells; EGFR WT and mutant bait cells): not due to a reduction in reporter cell viability
organoid viability / growth [7]: has no effect
EGF accumulation in EEA1-positive early endosomes ([8]; 1 µM compound, 30 minutes EGF): had no effect
surface levels of EGFR [9]: not observed
bait expression [3]: no effect of TKIs on bait expression

Structure (SMILES): CC(C)(C)c1cc(NC(=O)Nc2ccc(-c3cn4c(n3)sc3cc(OCCN5CCOCC5)ccc34)cc2)no1 [quizartinib]
interaction of Shc1 with EGFR L858R/T790M/C797S (in words) (EGFR L858R/T790M/C797S [4]): none were found to target the EGFR C797S triple mutant
